Results reported in ChEMBL document CHEMBL4311956, “A Qualified Success: Discovery of a New Series of ATAD2 Bromodomain Inhibitors with a Novel Binding Mode Using High-Throughput Screening and Hit Qualification” (J Med Chem, 2019).
The source made the active and inactive calls. The rule behind the calls is not given here.

Tests used:
[1] = molecular target: T1, ATPase family AAA domain-containing protein 2 (Homo sapiens, UniProt Q6PL18); assay: Displacement of SGRG-K(Ac)-GG-K(Ac)-GLG-K(Ac)-GGAKRHRKV-biotin) from His6/FLAG-tagged TEV fused ATAD2 bromodomain (981 to 1121 residues) (unknown origin) expressed in Escherichia coli BL21(DE3) cells after 30 mins by TR-FRET assay
T1 sequence (Q6PL18 whole entry): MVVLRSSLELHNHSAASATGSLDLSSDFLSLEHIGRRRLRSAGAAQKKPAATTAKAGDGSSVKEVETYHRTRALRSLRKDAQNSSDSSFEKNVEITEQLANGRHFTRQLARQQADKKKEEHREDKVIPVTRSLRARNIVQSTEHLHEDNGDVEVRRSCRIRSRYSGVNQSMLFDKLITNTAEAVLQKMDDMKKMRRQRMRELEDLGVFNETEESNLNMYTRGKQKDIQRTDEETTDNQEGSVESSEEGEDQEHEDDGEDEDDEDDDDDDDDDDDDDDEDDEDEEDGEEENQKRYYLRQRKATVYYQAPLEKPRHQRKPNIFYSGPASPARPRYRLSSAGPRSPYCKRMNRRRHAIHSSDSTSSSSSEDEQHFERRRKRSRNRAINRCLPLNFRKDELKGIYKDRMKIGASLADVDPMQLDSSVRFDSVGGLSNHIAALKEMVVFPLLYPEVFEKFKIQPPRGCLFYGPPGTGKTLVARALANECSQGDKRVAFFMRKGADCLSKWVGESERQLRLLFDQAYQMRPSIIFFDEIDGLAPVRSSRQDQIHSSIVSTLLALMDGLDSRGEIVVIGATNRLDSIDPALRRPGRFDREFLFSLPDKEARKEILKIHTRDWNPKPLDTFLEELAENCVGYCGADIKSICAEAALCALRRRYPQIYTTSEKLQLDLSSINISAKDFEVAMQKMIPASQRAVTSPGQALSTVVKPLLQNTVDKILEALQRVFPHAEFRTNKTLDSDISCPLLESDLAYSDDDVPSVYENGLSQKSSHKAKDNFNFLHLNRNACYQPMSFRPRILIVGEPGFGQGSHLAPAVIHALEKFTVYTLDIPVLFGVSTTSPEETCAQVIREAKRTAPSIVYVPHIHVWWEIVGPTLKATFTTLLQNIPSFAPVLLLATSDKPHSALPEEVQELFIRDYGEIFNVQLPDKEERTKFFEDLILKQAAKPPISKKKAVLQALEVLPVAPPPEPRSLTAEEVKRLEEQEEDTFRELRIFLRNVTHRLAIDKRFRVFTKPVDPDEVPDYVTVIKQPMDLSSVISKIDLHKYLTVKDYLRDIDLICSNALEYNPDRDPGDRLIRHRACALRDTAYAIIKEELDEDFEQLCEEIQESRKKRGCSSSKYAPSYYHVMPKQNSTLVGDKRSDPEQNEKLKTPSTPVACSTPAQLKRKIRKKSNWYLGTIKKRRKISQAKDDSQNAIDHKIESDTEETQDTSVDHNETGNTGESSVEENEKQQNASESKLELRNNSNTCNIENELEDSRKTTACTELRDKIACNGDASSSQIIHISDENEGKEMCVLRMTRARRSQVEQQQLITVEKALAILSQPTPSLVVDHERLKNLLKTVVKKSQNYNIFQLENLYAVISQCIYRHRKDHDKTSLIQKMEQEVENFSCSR

[2] = molecular target: T2, ATPase family AAA domain-containing protein 2 (Homo sapiens) (UniProt Q6PL18); assay: Binding affinity to 15N-labelled ATAD2 (981 to 1108 residues) (unknown origin) at 100 uM by 1H-15N HSQC NMR analysis
T2 sequence (whole entry): T1 sequence (Q6PL18 whole entry)
Method in brief: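 15N–1H HSQC spectra of labelled ATAD2 bromodomain recorded with and without compound at 100 μM. Binding is judged from spectral changes.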

[3] = molecular target: T2, ATPase family AAA domain-containing protein 2 (Homo sapiens); assay: Displacement of SGRG-K(Ac)-GG-K(Ac)-GLG-K(Ac)-GGAKRHRKV-biotin) from His6/FLAG-tagged TEV fused ATAD2 bromodomain (981 to 1121 residues) (unknown origin) expressed in Escherichia coli BL21(DE3) cells at 10 uM after 30 mins by TR-FRET assay relative to control
[4] = molecular target: Bromodomain-containing protein 4 (Homo sapiens, UniProt O60885, Y390A); assay: Displacement of Alexa Fluor 647 labelled ligand from His6-tagged BRD4 BD1 (1 to 477 residues)/BD2 Y390A mutant (unknown origin) after 30 mins by TR-FRET assay
Method in brief: (§1)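 BET selectivity by TR-FRET fluoroligand displacement. Uses tandem BET bromodomain constructs carrying a mutation in the non-assayed bromodomain.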

[5] = molecular target: Bromodomain-containing protein 4 (Homo sapiens, UniProt O60885, Y97A); assay: Displacement of Alexa Fluor 647 labelled ligand from His6-tagged BRD4 BD2 (1 to 477 residues)/BD1 Y97A mutant (unknown origin) after 30 mins by TR-FRET assay; method in brief: as §1
[6] = molecular target: T1, ATPase family AAA domain-containing protein 2; assay: Binding affinity to His6/FLAG-tagged TEV fused ATAD2 bromodomain (950 to 1148 residues) (unknown origin) expressed in Escherichia coli BL21(DE3) cells by surface plasmon resonance
Method in brief: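 SPR screen of concentration–response up to 100 μM. Wild-type ATAD2 and a Y1021A/N1064A mutant lacking the acetyl-lysine binding motif were run in parallel. Hits were classed as binding, nonbinding or linear binding (nonsaturating response, calculated Kd above the top concentration).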

[7] = molecular target: T1, ATPase family AAA domain-containing protein 2; assay: Inhibition of ATAD2 bromodomain in human HUT78 chromatin lysate after 2 hrs by bromosphere competition binding assay
Method in brief: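 Bromosphere chemoproteomic assay. Measures competitive inhibition of binding of endogenous full-length ATAD2 from Hut-78 cells.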

Row | SMILES | IC50 [1] [µM] | Activity [2] | inhibition [3] [%] | IC50 [4] [µM] | IC50 [5] [µM] | Kd [6] [µM] | pIC50 [1] | IC50 [7] [µM]
1 | Cc1ccc(C2(C)NC(=O)N(CC(=O)Nc3ccc(C)c(S(=O)(=O)N4CCCCC4)c3)C2=O)cc1 (centres undefined) | 10 | Active | 33 | 5.01 | > 50.1 | 12.6 | – | –
2 | CC1(C2CC2)NC(=O)N(CC(=O)Nc2ccc(Cl)c(S(=O)(=O)N3CCCCC3)c2)C1=O (stereo in doubt; 19) | – | – | – | > 50.1 | > 50.1 | – | 5.9 | –
3 | CN(C)S(=O)(=O)c1cc(NC(=O)CN2C(=O)NC3(CCCc4ccccc43)C2=O)ccc1Cl (centres undefined) | 5.01 | Active | 52 | > 50.1 | > 50.1 | 7.94 | – | –
4 | Cc1ccc(NC(=O)CN2C(=O)NC(C)(C3CC3)C2=O)cc1S(=O)(=O)N1CCCCC1 (centres undefined) | 12.6 | Active | 52 | > 50.1 | > 50.1 | 20 | – | –
5 | CC1(C2CC2)NC(=O)N(CC(=O)Nc2ccc(Cl)c(S(=O)(=O)N3CCCCC3)c2)C1=O (racemic) [listing 1 of 2 here] | 1.26 | – | – | > 50.1 | 50.1 | 2 | – | 15.8
6 | COc1ccc(NC(=O)CN2C(=O)NC(C)(C3CC3)C2=O)cc1S(=O)(=O)N1CCCCC1 (racemic) | > 100 | – | – | > 50.1 | > 50.1 | – | – | –
7 | Cc1[nH]c(=O)c(C#N)c(C)c1CCC(=O)Nc1ccc(Cl)c(S(=O)(=O)N2CCCCC2)c1 | 1.26 | Active | 77 | > 50.1 | > 50.1 | 6.31 | – | 15.8
8 | O=C(CCNC(=O)c1ccccc1)Nc1ccc(Cl)c(S(=O)(=O)N2CCCCC2)c1 | > 100 | Active | 27 | > 50.1 | 39.8 | 50.1 | – | –
9 | CC1(C2CC2)NC(=O)N(CC(=O)Nc2cccc(S(=O)(=O)N3CCCCC3)c2)C1=O (racemic) | > 100 | – | – | > 50.1 | 31.6 | – | – | –
10 | O=C(CCNC1=NS(=O)(=O)c2ccccc21)Nc1ccc(Cl)c(S(=O)(=O)N2CCCC2)c1 | 10 | Active | 47 | > 50.1 | > 50.1 | 15.8 | – | –
11 | CC1(C2CC2)NC(=O)N(CC(=O)Nc2ccc(C(F)(F)F)c(S(=O)(=O)N3CCCCC3)c2)C1=O (racemic) | 10 | – | – | > 50.1 | 25.1 | – | – | –
12 | CC1(C2CC2)NC(=O)N(CC(=O)Nc2ccc(Cl)c(S(=O)(=O)N3CCCCC3)c2)C1=O (racemic) [listing 2 of 2 here] | – | Active | 79 | – | – | – | – | –
13 | CSCCC1NC(=O)N(CC(=O)Nc2ccc(Cl)c(S(=O)(=O)N3CCOCC3)c2)C1=O (centres undefined) | 10 | Active | 30 to 40 | > 50.1 | > 50.1 | 15.8 | – | –
14 | CCN(CC)S(=O)(=O)c1cc(NC(=O)CN2C(=O)NC(C)(c3ccccc3)C2=O)ccc1C (centres undefined) | 31.6 | Active | 29 | > 501 | 39.8 | 50.1 | – | –
15 | Cc1ccc(NC(=O)CN2C(=O)NC3(CCc4ccccc43)C2=O)cc1S(=O)(=O)N1CCCCC1 (centres undefined) | 7.94 | Active | 61 | > 50.1 | > 50.1 | 15.8 | – | –
16 | CC1(C2CC2)NC(=O)N(CC(=O)Nc2ccc(Cl)c(S(=O)(=O)N3CCCCC3)c2)C1=O (stereo in doubt; 18) | – | – | – | 10 | 31.6 | – | 5.9 | –
17 | Cc1ccccc1C(=O)NCC(=O)Nc1ccc(C)c(S(=O)(=O)N2CCCCCC2)c1 | 12.6 | Active | 39 | > 50.1 | > 50.1 | 31.6 | – | 39.8

Further lines, results first:

Row | IC50 [1] [µM] | Activity [2] | inhibition [3] [%] | IC50 [4] [µM] | IC50 [5] [µM] | Kd [6] [µM] | pIC50 [1] | IC50 [7] [µM] | SMILES
18 | > 1000 | – | – | – | – | – | – | – | CCC(=O)Nc1ccc(F)c(S(=O)(=O)N2CCCCC2)c1
19 | > 1000 | – | – | – | – | – | – | – | CCC(=O)Nc1ccc(C#N)c(S(=O)(=O)N2CCCCC2)c1
20 | 15.8 | – | – | – | – | – | – | – | CCC(=O)Nc1ccc(Br)c(S(=O)(=O)N2CCCCC2)c1
21 | > 1000 | – | – | – | – | – | – | – | CCC(=O)Nc1ccc(C(F)(F)F)c(S(=O)(=O)N2CCCCC2)c1
22 | > 1000 | – | – | – | – | – | – | – | CCC(=O)Nc1ccc(CC)c(S(=O)(=O)N2CCCCC2)c1
23 | > 1000 | – | – | – | – | – | – | – | CCC(=O)Nc1ccc(OC)c(S(=O)(=O)N2CCCCC2)c1
24 | 50.1 | Active | 30 | > 501 | > 501 | 50.1 | – | – | Cc1ccc(NC(=O)CN2C(=O)CN(C)C2=O)cc1S(=O)(=O)N1CCCCC1
25 | > 1000 | – | – | – | – | – | – | – | CCC(=O)Nc1ccc(N)c(S(=O)(=O)N2CCCCC2)c1
26 | 10 | Active | 58 | > 50.1 | > 50.1 | 7.94 | – | – | Cc1ccc(NC(=O)CN2C(=O)NC(C)(C)C2=O)cc1S(=O)(=O)N1CCCCCC1
27 | > 1000 | – | – | – | – | – | – | – | CCC(=O)Nc1ccc(O)c(S(=O)(=O)N2CCCCC2)c1
